ChEMBL document CHEMBL1131620, “Identification of novel ligands for the gabapentin binding site on the alpha2delta subunit of a calcium channel and their evaluation as anticonvulsant agents” (J Med Chem, 1998)

Assay: Inhibition of specific binding of [3H]gabapentin to Gabapentin binding sites located on the alpha-2-delta subunit of calcium channel.
Design: species or system Oryctolagus cuniculus
Outline: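 [3H]Gabapentin displacement from gabapentin sites on the calcium channel α2δ subunit. IC50 (nM) is the concentration giving half-maximal inhibition of specific radioligand binding.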

Structure (SMILES)	IC50
COC1CCCCC1(CN)CC(=O)O (configuration not stated)	> 10000 nM
CCC1CCCC(CN)(CC(=O)O)C1 (configuration not stated)	280 nM
CC1(C)CCC(CN)(CC(=O)O)CC1	1310 nM
CC1CCCC(CN)(CC(=O)O)C1 (configuration not stated)	> 10000 nM
CC1(C)CCCC(CN)(CC(=O)O)C1 (configuration not stated)	880 nM
C[C@H]1CC[C@](CN)(CC(=O)O)CC1	> 10000 nM
C[C@H]1CC[C@@](CN)(CC(=O)O)CC1	440 nM
NCC1(CC(=O)O)CCSCC1	385 nM
NCC1(CC(=O)O)CCCCC1C1CCCCC1 (configuration not stated)	> 10000 nM
CCCC1CCCC(CN)(CC(=O)O)C1 (configuration not stated)	3300 nM
NCC1(CC(=O)O)CCNCC1	> 10000 nM
CC1(C)CC(C)(C)CC(CN)(CC(=O)O)C1	> 10000 nM
CC[C@H]1CC[C@@](CN)(CC(=O)O)CC1	700 nM
NCC1(CC(=O)O)CCOCC1	2380 nM
C[C@@H]1CCC[C@@](CN)(CC(=O)O)C1	42 nM
CC(C)C1CCCC(CN)(CC(=O)O)C1 (configuration not stated)	6270 nM
NC[C@]1(CC(=O)O)CC[C@@H](c2ccccc2)CC1	> 10000 nM
C[C@H]1CCC[C@](CN)(CC(=O)O)C1	73 nM
C[C@@H]1C[C@H](C)CC(CN)(CC(=O)O)C1 (stereo in doubt; 27)	140 nM
NCC1(CC(=O)O)CCCC(c2ccccc2)C1 (configuration not stated)	> 10000 nM
C[C@@H]1C[C@H](C)CC(CN)(CC(=O)O)C1 (stereo in doubt; 28)	> 10000 nM
